Test results: ChEMBL document CHEMBL4017509, “A Dual Modulator of Farnesoid X Receptor and Soluble Epoxide Hydrolase To Counter Nonalcoholic Steatohepatitis” (J Med Chem, 2017)
Activity calls are given as the source filed them. The rule behind the calls is not given here.

Key:
[1] = tested on: HepG2; assay: Cytotoxicity against human HepG2 cells up to 100 uM after 48 hrs by WST1 assay; type: cell-based; settings: hepg2, 48 h
[2] = molecular target: Oxysterols receptor LXR-beta (Homo sapiens) (UniProt P55055); assay: Transactivation of human GAL4-fused LXRbeta ligand binding domain expressed in […] cells at 10 uM after 12 to 14 hrs by dual-glo luciferase reporter gene assay; type: cell-based
Procedure, shortened: (§1)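 HEK293T cells in DMEM/10% FCS, Opti-MEM before Lipofectamine LTX transfection with pFR-Luc reporter, pRL-SV40 and pFA-CMV GAL4–LBD plasmid. 5 h later compound in 0.1% DMSO, Opti-MEM, overnight (12−14 h). Dual luciferase; firefly/renilla ×1000 = RLU, fold over DMSO control; triplicates, ≥3 independent repeats.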

[3] = molecular target: Retinoic acid receptor alpha (Homo sapiens) (UniProt P10276); assay: Transactivation of human GAL4-fused RARalpha ligand binding domain expressed in […] cells at 10 uM after 12 to 14 hrs by dual-glo luciferase reporter gene assay; type: cell-based; procedure, shortened: as §1
[4] = molecular target: Vitamin D3 receptor (Homo sapiens) (UniProt P11473); assay: Transactivation of human GAL4-fused VDR ligand binding domain expressed in […] cells at 10 uM after 12 to 14 hrs by dual-glo luciferase reporter gene assay; type: cell-based; procedure, shortened: as §1
[5] = molecular target: T1, Bile acid receptor (Homo sapiens) (UniProt Q96RI1); assay: Transactivation of FXR in human HepG2 cells assessed as SHP mRNA expression at 1 uM after 8 to 16 hrs by SYBR green based qRT-PCR analysis relative to DMSO control; type: cell-based
T1 sequence (whole entry): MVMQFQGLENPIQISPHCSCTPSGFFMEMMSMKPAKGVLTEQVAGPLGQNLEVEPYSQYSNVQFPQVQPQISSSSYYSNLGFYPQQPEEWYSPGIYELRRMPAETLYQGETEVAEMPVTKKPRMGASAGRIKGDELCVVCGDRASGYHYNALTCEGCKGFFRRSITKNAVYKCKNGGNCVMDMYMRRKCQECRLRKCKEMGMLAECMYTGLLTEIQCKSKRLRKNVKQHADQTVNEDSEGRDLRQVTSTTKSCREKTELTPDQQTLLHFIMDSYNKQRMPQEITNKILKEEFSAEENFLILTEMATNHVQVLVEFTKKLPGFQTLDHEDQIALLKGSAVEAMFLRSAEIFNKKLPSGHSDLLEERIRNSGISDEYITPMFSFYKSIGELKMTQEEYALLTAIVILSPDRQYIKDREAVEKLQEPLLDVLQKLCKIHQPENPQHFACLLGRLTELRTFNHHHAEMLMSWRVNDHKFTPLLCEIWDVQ
Procedure, shortened: (§2)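 HepG2 cells incubated with test compound (0.1 and 1 μM) or 0.1% DMSO for 8 or 16 h, washed in cold PBS, RNA extracted; target mRNA by SYBR Green qRT-PCR, duplicate samples, ≥4 independent experiments; comparative ΔΔCt with GAPDH reference, vehicle set as 100%.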

[6] = molecular target: T2, Bile acid receptor (Homo sapiens, UniProt Q96RI1); assay: Transactivation of FXR in human HepG2 cells assessed as CYP7A1 mRNA expression at 1 uM after 8 to 16 hrs by SYBR green based qRT-PCR analysis relative to DMSO control; type: ADME, cell-based; procedure, shortened: as §2
T2 sequence (Q96RI1 whole entry): T1 sequence (whole entry)

[7] = molecular target: T2, Bile acid receptor; assay: Transactivation of FXR in human HepG2 cells assessed as CYP7A1 mRNA expression at 0.1 uM after 8 to 16 hrs by SYBR green based qRT-PCR analysis relative to DMSO control; type: ADME, cell-based
Procedure, shortened: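 HepG2 cells incubated with compound (0.1 or 1 μM) or 0.1% DMSO for 8 or 16 h, washed with cold PBS, RNA extracted. Quantified by SYBR Green real-time PCR, duplicate samples, at least four independent experiments. ΔΔCt method with GAPDH as reference gene. Expressed as % of vehicle (set to 100%), mean ± SEM.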

[8] = molecular target: T1, Bile acid receptor (Homo sapiens); assay: Transactivation of FXR in human HepG2 cells assessed as SREBP1c mRNA expression at 1 uM after 8 to 16 hrs by SYBR green based qRT-PCR analysis relative to DMSO control; type: cell-based; procedure, shortened: as §2
[9] = Tmax in C57BL/6JRj mouse at 10 mg/kg, po measured up to 480 mins post dose by LC-MS analysis; type: ADME, organism-based; settings: in vivo
Procedure, shortened: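 Male C57BL/6JRj mice (23−26 g), six dosed once orally at 10 mg/kg in water with 1% HPMC/Tween 80 (99:1), three vehicle. Tail-vein blood (20 μL) at 15, 30, 60, 120, 240 and 480 min, last by retro-orbital puncture. Blood spiked, acetonitrile precipitation with griseofulvin internal standard, LC−MS on phenyl-hexyl column. Noncompartmental PK analysis.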

[10] = tested on: Mus musculus; assay: In vivo activation of FXR in C57BL/6JRj mouse liver assessed as CYP7A1 mRNA expression at 10 mg/kg, po measured up to 480 mins post dose by qRT-PCR analysis relative to control; type: ADME, organism-based; settings: 8 h
Procedure, shortened: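 Male C57BL/6JRj mice (23−26 g), single oral 10 mg/kg in water with 1% HPMC/Tween 80 (99:1); vehicle group n = 3, treated n = 6. Livers taken 8 h postdose, snap-frozen; cells pressed through 40 μm strainer, total RNA extracted, qRT-PCR with ΔΔCt, % of vehicle.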

[11] = molecular target: G-protein coupled bile acid receptor 1 (Homo sapiens) (UniProt Q8TDU6); assay: Agonist activity at TGR5 (unknown origin) at 10 uM
[12] = tested on: Liver; assay: Drug metabolism in Sprague-Dawley rat liver microsomes assessed as 4-tert-butyl-N-(2-chloro-4-(methylsulfonamido)benzyl)-2-hydroxybenzamide formation at 10 uM preincubated with NADPH regenerating system for 5 mins followed by addition of liver microsomes by LC-MS/MS method; type: ADME, microsome

Sequence of Vitamin D3 receptor (Homo sapiens) (P11473 whole entry, the tested form may be a part): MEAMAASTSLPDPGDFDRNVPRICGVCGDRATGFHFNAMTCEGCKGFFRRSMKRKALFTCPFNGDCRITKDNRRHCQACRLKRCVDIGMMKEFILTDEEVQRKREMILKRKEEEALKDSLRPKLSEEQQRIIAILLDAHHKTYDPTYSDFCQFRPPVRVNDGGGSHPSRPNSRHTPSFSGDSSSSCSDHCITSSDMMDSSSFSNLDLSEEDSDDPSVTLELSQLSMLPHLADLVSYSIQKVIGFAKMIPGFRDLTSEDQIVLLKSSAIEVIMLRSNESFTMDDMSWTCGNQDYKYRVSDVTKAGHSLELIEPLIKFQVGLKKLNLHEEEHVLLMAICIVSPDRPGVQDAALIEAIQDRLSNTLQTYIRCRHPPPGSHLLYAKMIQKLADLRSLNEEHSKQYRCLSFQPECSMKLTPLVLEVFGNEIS
Sequence of Oxysterols receptor LXR-beta (Homo sapiens) (P55055 whole entry, the tested form may be a part): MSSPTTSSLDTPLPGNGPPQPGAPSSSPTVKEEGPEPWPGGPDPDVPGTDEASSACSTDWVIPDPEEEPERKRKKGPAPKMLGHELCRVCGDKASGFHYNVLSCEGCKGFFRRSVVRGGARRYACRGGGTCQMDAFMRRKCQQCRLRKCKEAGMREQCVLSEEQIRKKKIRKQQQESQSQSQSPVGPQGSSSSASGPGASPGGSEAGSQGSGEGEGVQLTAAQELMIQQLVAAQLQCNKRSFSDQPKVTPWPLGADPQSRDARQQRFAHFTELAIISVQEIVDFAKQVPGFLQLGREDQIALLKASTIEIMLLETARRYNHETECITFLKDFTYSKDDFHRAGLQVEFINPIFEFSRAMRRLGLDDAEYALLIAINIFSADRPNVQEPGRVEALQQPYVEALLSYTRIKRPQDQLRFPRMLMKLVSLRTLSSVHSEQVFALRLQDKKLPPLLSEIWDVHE
Sequence of Retinoic acid receptor alpha (Homo sapiens) (P10276 whole entry, the tested form may be a part): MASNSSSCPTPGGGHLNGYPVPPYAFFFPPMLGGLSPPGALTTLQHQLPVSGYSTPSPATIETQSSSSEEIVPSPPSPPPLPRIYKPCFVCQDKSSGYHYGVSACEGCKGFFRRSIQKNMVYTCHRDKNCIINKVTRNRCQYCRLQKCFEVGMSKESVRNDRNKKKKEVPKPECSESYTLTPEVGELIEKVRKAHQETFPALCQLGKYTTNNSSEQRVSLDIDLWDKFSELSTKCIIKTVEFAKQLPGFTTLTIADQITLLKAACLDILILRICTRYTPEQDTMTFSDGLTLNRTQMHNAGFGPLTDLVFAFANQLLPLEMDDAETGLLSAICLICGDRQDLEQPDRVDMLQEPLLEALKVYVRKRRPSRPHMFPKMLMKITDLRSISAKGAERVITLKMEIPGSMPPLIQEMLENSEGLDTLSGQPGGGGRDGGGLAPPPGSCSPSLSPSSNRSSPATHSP
Sequence of G-protein coupled bile acid receptor 1 (Homo sapiens) (Q8TDU6 whole entry): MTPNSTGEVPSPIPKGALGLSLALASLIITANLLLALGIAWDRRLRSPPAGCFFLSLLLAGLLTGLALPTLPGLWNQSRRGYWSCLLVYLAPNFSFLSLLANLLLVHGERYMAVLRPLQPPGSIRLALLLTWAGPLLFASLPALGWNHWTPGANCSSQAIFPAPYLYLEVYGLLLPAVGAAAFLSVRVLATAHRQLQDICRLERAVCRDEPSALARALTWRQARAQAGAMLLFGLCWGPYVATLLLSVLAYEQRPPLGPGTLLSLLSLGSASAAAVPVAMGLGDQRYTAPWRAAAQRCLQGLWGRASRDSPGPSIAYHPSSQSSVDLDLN

SMILES: CC(C)(C)c1ccc(C(=O)NCc2ccc(NS(C)(=O)=O)cc2Cl)cc1
- Activity [1]: Non-Toxic
- Activity [2]: inactive
- Activity [3]: inactive
- Activity [4]: inactive
- Activity [5]: 317%
- Activity [6]: 52%
- Activity [7]: 50%
- Activity [8]: 36%
- Tmax [9]: 30 min
- Activity [10]: 70%
- Activity [11]: inactive
- Drug metabolism [12]: Metabolite_Notdetected
